Results published in ChEMBL document CHEMBL3046880, “Syntheses and herbicidal activities of novel triazolinone derivatives” (J Agric Food Chem, 2008).

Tests used:
Brassica napus [1] = assay: Phytotoxicity against Brassica napus (oilseed rape) assessed as growth inhibition at 150 g of active ingredient/ha administered using post-emergence treatment measured 30 days post treatment protocol under greenhouse conditions; type: organism-based; conditions: in vivo, other, 720 h
Summary of the method: (§1)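 Compounds were formulated as 100 g/L emulsified concentrates in DMF with TW-80 as emulsifier, then diluted with water to the required concentration. They were applied postemergence to pot-grown plants in a greenhouse. The soil was clay, pH 6.5, with 1.6% organic matter, 37.3% clay particles and CEC 12.1 mol/kg. Sulfentrazone served as the reference control.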

Brassica napus [2] = assay: Phytotoxicity against Brassica napus (oilseed rape) assessed as growth inhibition at 450 g of active ingredient/ha administered using post-emergence treatment measured 30 days post treatment protocol under greenhouse conditions; type: organism-based; conditions: in vivo, other, 720 h; summary of the method: as §1
Eclipta prostrata = assay: Herbicidal activity against Eclipta prostrata assessed as growth inhibition at 37.5 g of active ingredient/ha administered using post-emergence treatment measured 15 days post treatment protocol under greenhouse conditions; type: functional
Summary of the method: (§2)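 Test agents were formulated as 100 g/L emulsified concentrates (DMF solvent, TW-80 emulsifier), diluted with water and sprayed postemergence on pot-grown weeds. Seeds were sown 1-3 cm deep in clay soil (pH 6.5, 1.6% organic matter, 37.3% clay, CEC […]) and grown at 15–30 °C in a greenhouse. Dicots were treated at the two-leaf stage. Untreated and DMF-treated plants served as controls. Activity was scored visually 15 days after treatment.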

Cerastium arvense = assay: Herbicidal activity against Cerastium arvense assessed as growth inhibition at 150 g of active ingredient/ha administered using post-emergence treatment measured 15 days post treatment protocol under greenhouse conditions; type: functional; summary of the method: as §2
Zea mays = assay: Phytotoxicity against Zea mays (maize) plant assessed as growth inhibition at 150 g of active ingredient/ha administered using post-emergence treatment measured 30 days post treatment protocol under greenhouse conditions; type: organism-based; conditions: in vivo, other, 720 h; summary of the method: as §1
Portulaca oleracea [3] = assay: Herbicidal activity against Portulaca oleracea assessed as growth inhibition at 75 g of active ingredient/ha administered using post-emergence treatment measured 15 days post treatment protocol under greenhouse conditions; type: functional; summary of the method: as §2
Digitaria sanguinalis [4] = assay: Herbicidal activity against Digitaria sanguinalis (hairy crabgrass) assessed as growth inhibition at 37.5 g of active ingredient/ha administered using post-emergence treatment measured 15 days post treatment protocol under greenhouse conditions; type: functional; summary of the method: as §2
Echinochloa crus-galli = assay: Herbicidal activity against Echinochloa crus-galli (barnyard grass) assessed as growth inhibition at 150 g of active ingredient/ha administered using post-emergence treatment measured 15 days post treatment protocol under greenhouse conditions; type: functional; summary of the method: as §2
Digitaria sanguinalis [5] = assay: Herbicidal activity against Digitaria sanguinalis (hairy crabgrass) assessed as growth inhibition at 75 g of active ingredient/ha administered using post-emergence treatment measured 15 days post treatment protocol under greenhouse conditions; type: functional; summary of the method: as §2
Glycine max = assay: Phytotoxicity against Glycine max (soybean) plant assessed as growth inhibition at 300 g of active ingredient/ha administered using post-emergence treatment measured 30 days post treatment protocol under greenhouse conditions; type: organism-based; conditions: in vivo, other, 720 h; summary of the method: as §1
Setaria viridis = assay: Herbicidal activity against Setaria viridis (green foxtail) assessed as growth inhibition at 37.5 g of active ingredient/ha administered using post-emergence treatment measured 15 days post treatment protocol under greenhouse conditions; type: functional; summary of the method: as §2
[6] = Phytotoxicity against Oryza sativa (rice) plant assessed as growth inhibition at 450 g of active ingredient/ha administered using post-emergence treatment measured 30 days post treatment protocol under greenhouse conditions; type: organism-based; conditions: in vivo, read-out: GI; summary of the method: as §1
Portulaca oleracea [7] = assay: Herbicidal activity against Portulaca oleracea assessed as growth inhibition at 150 g of active ingredient/ha administered using post-emergence treatment measured 15 days post treatment protocol under greenhouse conditions; type: functional; summary of the method: as §2
[8] = Phytotoxicity against Zea mays (maize) plant assessed as growth inhibition at 75 g of active ingredient/ha administered using post-emergence treatment measured 30 days post treatment protocol under greenhouse conditions; type: organism-based; conditions: in vivo, read-out: GI; summary of the method: as §1
[9] = Phytotoxicity against Gossypium hirsutum (cotton) plant assessed as growth inhibition at 75 g of active ingredient/ha administered using post-emergence treatment measured 30 days post treatment protocol under greenhouse conditions; type: organism-based; conditions: in vivo, read-out: GI; summary of the method: as §1
[10] = Phytotoxicity against Oryza sativa (rice) plant assessed as growth inhibition at 75 g of active ingredient/ha administered using post-emergence treatment measured 30 days post treatment protocol under greenhouse conditions; type: organism-based; conditions: in vivo, read-out: GI; summary of the method: as §1
Amaranthus retroflexus = assay: Herbicidal activity against Amaranthus retroflexus assessed as growth inhibition at 37.5 g of active ingredient/ha administered using post-emergence treatment measured 15 days post treatment protocol under greenhouse conditions; type: functional; summary of the method: as §2
[11] = Phytotoxicity against Oryza sativa (rice) plant assessed as growth inhibition at 300 g of active ingredient/ha administered using post-emergence treatment measured 30 days post treatment protocol under greenhouse conditions; type: organism-based; conditions: in vivo, read-out: GI; summary of the method: as §1
Gossypium hirsutum = assay: Phytotoxicity against Gossypium hirsutum (cotton) plant assessed as growth inhibition at 300 g of active ingredient/ha administered using post-emergence treatment measured 30 days post treatment protocol under greenhouse conditions; type: organism-based; conditions: in vivo, other, 720 h; summary of the method: as §1
[12] = Phytotoxicity against Triticum aestivum (wheat) plant assessed as growth inhibition at 75 g of active ingredient/ha administered using post-emergence treatment measured 30 days post treatment protocol under greenhouse conditions; type: organism-based; conditions: in vivo, read-out: GI; summary of the method: as §1
Brassica juncea = assay: Herbicidal activity against Brassica juncea assessed as growth inhibition at 150 g of active ingredient/ha administered using post-emergence treatment measured 15 days post treatment protocol under greenhouse conditions; type: functional; summary of the method: as §2
[13] = Phytotoxicity against Oryza sativa (rice) plant assessed as growth inhibition at 150 g of active ingredient/ha administered using post-emergence treatment measured 30 days post treatment protocol under greenhouse conditions; type: organism-based; conditions: in vivo, read-out: GI; summary of the method: as §1

CCS(=O)(=O)Nc1cc(-n2nc(C)n(Cc3ccccc3/C(=N\OC)C(=O)OC)c2=O)c(F)cc1Cl
Activity (Brassica napus [1]): Toxic | Activity (Brassica napus [2]): Toxic | growth inhibition (GI) (Eclipta prostrata): >80% | growth inhibition (GI) (Cerastium arvense): 100% | Activity (Zea mays): Toxic | growth inhibition (GI) (Portulaca oleracea [3]): 100% | growth inhibition (GI) (Digitaria sanguinalis [4]): 50% | growth inhibition (GI) (Echinochloa crus-galli): 50% | growth inhibition (GI) (Digitaria sanguinalis [5]): 50% | Activity (Glycine max): Toxic | growth inhibition (GI) (Setaria viridis): <50% | inhibition at 720 h [6]: 10% | growth inhibition (GI) (Portulaca oleracea [7]): 100% | inhibition at 720 h [8]: 40% | inhibition at 720 h [9]: 60% | inhibition at 720 h [10]: 0% | growth inhibition (GI) (Amaranthus retroflexus): >80% | inhibition at 720 h [11]: 0% | Activity (Gossypium hirsutum): Toxic | inhibition at 720 h [12]: 40% | growth inhibition (GI) (Brassica juncea): >80% | inhibition at 720 h [13]: 0%
